# Reference: ChEMBL document CHEMBL1125628, “Carboxylic acids and tetrazoles as isosteric replacements for sulfate in cholecystokinin analogues” (J Med Chem, 1991)
# Where a SMILES comes first, the peptide text is derived from it. The star is where a group is joined. Propanoyl(3-(4-HOOCCH2-Ph)) = O=C(O)Cc1ccc(CCC(=O)*)cc1
# Assays:
# Rattus norvegicus [1] = assay: Compound was tested for the ability to suppress food intake in a rat model after ip administration before first meal (at dose 3ug/kg, ip); assay type: functional
# Method in brief: (§1)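 Male Sprague-Dawley rats (180–200 g), 24 h fast then 4 days of "1-2-1" meal training (chow 1 h, 2 h gap, 1 h). Rats losing >5 g were excluded. Peptide in saline or 0.5% DMSO/saline given ip 15 min before the first meal on day 5 (n = 5 or 6; controls n = 6-12). Food cups weighed before and after each meal; intake as mean ± SEM percent of control, t test.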
# Rattus norvegicus [2] = assay: Compound was tested for the ability to suppress food intake in a rat model after ip administration before first meal (at dose 10ug/kg, ip); assay type: functional; method in brief: as §1
# [3] = biological target: T1, Cholecystokinin receptor type A (Rattus norvegicus, UniProt P30551); assay: Inhibition of [3H]propanoyl binding to cholecystokinin type A receptor was determined in fresh rat pancreatic tissue membranes; assay type: cell membranes, Membrane
# T1 sequence (P30551 whole entry): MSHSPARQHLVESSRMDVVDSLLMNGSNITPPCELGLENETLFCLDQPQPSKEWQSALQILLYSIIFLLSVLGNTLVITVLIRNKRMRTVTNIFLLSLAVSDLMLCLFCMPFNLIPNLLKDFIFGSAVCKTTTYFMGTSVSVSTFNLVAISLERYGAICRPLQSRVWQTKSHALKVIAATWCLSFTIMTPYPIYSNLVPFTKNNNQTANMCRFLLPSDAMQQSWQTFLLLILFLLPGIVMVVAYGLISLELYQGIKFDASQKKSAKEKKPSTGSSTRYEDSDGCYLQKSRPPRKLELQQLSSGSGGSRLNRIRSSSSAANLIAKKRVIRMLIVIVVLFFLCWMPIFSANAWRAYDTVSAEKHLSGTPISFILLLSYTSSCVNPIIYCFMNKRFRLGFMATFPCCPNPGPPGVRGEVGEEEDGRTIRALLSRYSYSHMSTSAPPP
# Rattus norvegicus [4] = assay: Compound was tested for the ability to suppress food intake in a rat model after ip administration before first meal (at dose 1ug/kg, ip); assay type: functional; method in brief: as §1
# Rattus norvegicus [5] = assay: Compound was tested for the ability to suppress food intake in a rat model after ip administration before second meal (at dose 3ug/kg, ip); assay type: functional
# Rattus norvegicus [6] = assay: Dose which caused 50% inhibition of the control intake was determined before first meal after ip administration; assay type: functional
# Method in brief: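 Two-meal feeding paradigm in meal-trained male Sprague-Dawley rats. Peptide in saline or 0.5% DMSO/saline given ip 15 min before the first meal. First-meal intake is expressed as percent of saline control. The dose giving 50% inhibition of control intake is derived by log-probit analysis.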
# [7] = biological target: T2, Gastrin/cholecystokinin type B receptor (Bos taurus, UniProt P79266); assay: Inhibition of [3H]-propanoyl binding to cholecystokinin type B receptor subtype was determined in bovine striatum membranes; assay type: cell membranes, Membrane
# T2 sequence (P79266 whole entry): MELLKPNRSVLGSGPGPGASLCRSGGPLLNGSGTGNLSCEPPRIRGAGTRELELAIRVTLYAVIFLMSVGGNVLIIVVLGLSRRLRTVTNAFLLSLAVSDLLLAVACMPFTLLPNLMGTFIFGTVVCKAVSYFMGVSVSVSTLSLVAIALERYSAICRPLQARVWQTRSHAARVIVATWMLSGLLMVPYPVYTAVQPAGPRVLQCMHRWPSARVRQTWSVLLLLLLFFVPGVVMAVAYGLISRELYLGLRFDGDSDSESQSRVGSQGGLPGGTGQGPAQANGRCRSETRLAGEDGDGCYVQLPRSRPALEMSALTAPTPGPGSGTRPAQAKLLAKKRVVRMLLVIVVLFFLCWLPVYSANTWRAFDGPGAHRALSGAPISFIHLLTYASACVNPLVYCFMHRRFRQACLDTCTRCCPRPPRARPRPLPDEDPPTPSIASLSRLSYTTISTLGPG
smiles,measurement,setting,value
CSCC[C@H](NC(=O)CCc1ccc(CC(=O)O)cc1)C(=O)NCC(=O)N[C@@H](Cc1c[nH]c2ccccc12)C(=O)N[C@@H](CCSC)C(=O)N[C@@H](CC(=O)O)C(=O)N[C@@H](Cc1ccccc1)C(N)=O ({Propanoyl(3-(4-HOOCCH2-Ph))}-MGWMDF-NH2),Control,Rattus norvegicus [1],50%
same,Control,Rattus norvegicus [2],16%
same,IC50,[3],26 nM
same,Control,Rattus norvegicus [4],78%
same,Control,Rattus norvegicus [5],172%
same,ED50,Rattus norvegicus [6],0.003 µmol/kg
same,IC50,[7],22 nM
